# Data published in ChEMBL document CHEMBL1139499, “Nucleotides and pronucleotides of 2,2-bis(hydroxymethyl)methylenecyclopropane analogues of purine nucleosides: synthesis and antiviral activity” (J Med Chem, 2005).
# Assays:
# [1] = Cytotoxic concentration to inhibit replication in H-1 cells (in CEM cells); type: functional; conditions: Homo sapiens, CCRF-CEM
# How it was run: (§1)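 EBV assayed in H-1 cells by DNA hybridization. Cytotoxicity determined separately in CEM cells. Single experiments unless specified otherwise.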
# [2] = system: MEF; assay: Cytotoxic concentration against murine cytomegalovirus infected MEF cells; type: functional; conditions: Mus musculus
# [3] = system: Human alphaherpesvirus 1; assay: Effective concentration required to inhibit herpes simplex virus 1 in BSC-1 cells in ELISA; type: functional, organism-based; conditions: Human alphaherpesvirus 1, BSC-1
# How it was run: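 HSV-1 assayed in BSC-1 cells with ELISA read-out; cytotoxicity in these assays determined in KB cells. Single experiments unless specified otherwise.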
# [4] = Effective concentration required to inhibit varicella zoster virus replication in HFF cells; type: functional, cell-based; conditions: Human alphaherpesvirus 3, HFF
# How it was run: (§2)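 VZV assayed in HFF cells by cytopathic effect (CPE) inhibition or by plaque reduction. Single experiments unless specified otherwise.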
# [5] = system: Human alphaherpesvirus 1; assay: Effective concentration required to inhibit herpes simplex virus 1 in vero cells in plaque reduction assay; type: functional, organism-based; conditions: Human alphaherpesvirus 1, Vero
# How it was run: (§3)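 HSV-1 and HSV-2 assayed in Vero cells by plaque reduction. Single experiments unless specified otherwise.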
# [6] = system: Human gammaherpesvirus 4; assay: Effective concentration required to inhibit Epstein-barr virus replication in H-1 cells in DNA hybridization assay; type: functional, organism-based; conditions: human gammaherpesvirus 4, H-1; how it was run: as §1
# [7] = system: Human alphaherpesvirus 1; assay: Effective concentration required to inhibit herpes simplex virus 1 in HFF cells in cytopathic effect (CPE) assay; type: functional, organism-based; conditions: Human alphaherpesvirus 1, HFF
# How it was run: (§4)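 HSV-1 and HSV-2 assayed in HFF cells by cytopathic effect (CPE) inhibition and by plaque reduction. Cytotoxicity measured in HFF cells. Single experiments unless specified otherwise.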
# [8] = system: Human alphaherpesvirus 2; assay: Effective concentration required to inhibit herpes simplex virus 2 in HFF cells in cytopathic effect (CPE) assay; type: functional, organism-based; conditions: Human alphaherpesvirus 2, HFF; how it was run: as §4
# [9] = system: Hepatitis B virus; assay: Effective concentration required to inhibit hepatitis B virus replication in 2.2.15 cells in DNA hybridization assay; type: functional, organism-based; conditions: HepG2 2.2.15
# How it was run: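 HBV assayed in 2.2.15 cells by DNA hybridization. CC50 values are those from the EBV/H-1 cytotoxicity determination, run in CEM cells. Single experiments unless specified otherwise.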
# [10] = system: Human betaherpesvirus 5; assay: Effective concentration for antiviral activity against AD169 strain of human cytomegalovirus in plaque reduction assay; type: functional, organism-based
# How it was run: (§5)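 Human CMV (Towne and AD169 strains) grown in HFF cell culture; antiviral effect read by plaque reduction or by cytopathic effect (CPE) inhibition. Cytotoxicity measured in HFF cells. Single experiments unless specified otherwise.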
# [11] = system: Human betaherpesvirus 5; assay: Effective concentration for antiviral activity against towne strain of human cytomegalovirus in plaque reduction assay; type: functional, organism-based; how it was run: as §5
# [12] = system: Human alphaherpesvirus 2; assay: Effective concentration required to inhibit herpes simplex virus 2 in vero cells in plaque reduction assay; type: functional, organism-based; conditions: Human alphaherpesvirus 2, Vero; how it was run: as §3
# [13] = system: Daudi; assay: Cytotoxic concentration to inhibit replication in daudi cells; type: functional; conditions: Homo sapiens
# [14] = system: HFF; assay: Cytotoxic concentration against towne strain of human cytomegalovirus infected HFF cells of human (visual cytotoxicity); type: functional; how it was run: as §5
# [15] = system: HFF; assay: Cytotoxic concentration against AD169 strain of human cytomegalovirus infected HFF cells of human (by neutral red uptake); type: functional
# [16] = system: KB (Homo sapiens); assay: Cytotoxic concentration required to inhibit KB cells
# [17] = system: Human gammaherpesvirus 4; assay: Effective concentration required to inhibit Epstein-barr virus replication in daudi cells in viral capsid immunofluorescence ELISA; type: functional, organism-based; conditions: human gammaherpesvirus 4, Daudi
# [18] = system: HFF; assay: Cytotoxic concentration against AD169 strain of human cytomegalovirus infected HFF cells of human (by cytopathic effect inhibition assay); type: functional; how it was run: as §5
# [19] = system: HFF; assay: Cytotoxic concentration against town strain of human cytomegalovirus infected HFF cells of human (visual cytotoxicity); type: functional; how it was run: as §5
# [20] = Effective concentration required to inhibit varicella zoster virus replication in HFF cells in cytopathic reduction assay; type: functional, cell-based; conditions: Human alphaherpesvirus 3, HFF; how it was run: as §2
# [21] = Effective concentration required to inhibit varicella zoster virus replication in HFF cells in plaque reduction assay; type: functional, cell-based; conditions: Human alphaherpesvirus 3, HFF; how it was run: as §2
# [22] = system: HFF; assay: Cytotoxic concentration to inhibit herpes simplex virus 1 infected HFF cells; type: functional; conditions: Homo sapiens; how it was run: as §4
# [23] = system: HFF; assay: Cytotoxic concentration to inhibit herpes simplex virus 2 infected HFF cells; type: functional; conditions: Homo sapiens; how it was run: as §4
# [24] = system: Vero; assay: Cytotoxic concentration required to inhibit herpes simplex virus 1 infected vero cells; type: functional; conditions: Chlorocebus sabaeus
# [25] = system: HFF; assay: Cytotoxic concentration to inhibit Herpes simplex virus 1 infected HFF cells; type: functional; conditions: Homo sapiens; how it was run: as §4
# [26] = system: HFF; assay: Cytotoxic concentration to inhibit Herpes simplex virus 2 infected HFF cells; type: functional; conditions: Homo sapiens; how it was run: as §4
# [27] = system: HFF; assay: Cytotoxic concentration against towne strain of human cytomegalovirus infected HFF cells of human (visual cytotoxicity); range=100-200; type: functional; how it was run: as §5
Structure (SMILES),CC50 [1] [µM],CC50 [2] [µM],EC50 [3] [µM],EC50 [4] [µM],EC50 [5] [µM],EC50 [6] [µM],EC50 [7] [µM],EC50 [8] [µM],EC50 [9] [µM],EC50 [10] [µM],EC50 [11] [µM],EC50 [12] [µM],CC50 [13] [µM],CC50 [14] [µM],CC50 [15] [µM],CC50 [16] [µM],EC50 [17] [µM],CC50 [18] [µM],further results
Nc1ncnc2c1ncn2/C=C1/CC1(CO)CO,> 50,> 404,50,> 404,> 50,> 20,> 404,> 404,> 10,11.7,2.4,> 50,> 202,> 100,> 404,> 100,–,–,–
Nc1nc(O)c2ncn(/C=C3\CC34COP(=O)(O)OC4)c2n1 (centres undefined),> 100,–,> 100,> 299,> 50,> 20,> 299,> 299,> 20,> 299,> 100,50,> 150,> 100,–,> 100,> 150,> 299,–
COC(=O)C(C)NP(=O)(OCC1(CO)C/C1=C\n1cnc2c(O)nc(N)nc21)Oc1ccccc1 (centres undefined),> 100,–,70,> 198,> 50,> 20,> 198,> 198,> 10,> 198,> 100,> 50,> 198,> 100,–,> 100,> 99,> 198,–
Nc1nc(O)c2ncn(/C=C3\CC3(CO)COP(=O)(O)O)c2n1 (centres undefined),> 100,–,> 100,> 291,> 50,> 20,> 291,> 291,> 20,> 291,> 100,> 50,> 146,–,–,> 100,> 146,> 291,CC50 [19]: > 100 µM
COC(=O)C(C)NP(=O)(OCC1(CO)C/C1=C/n1cnc2c(O)nc(N)nc21)Oc1ccccc1 (centres undefined),35,> 198,> 100,–,> 50,3.4,> 198,> 198,4.1,8.1,3.6,> 50,> 198,> 100,> 198,> 100,> 99,–,EC50 [20]: 6.3 µM; EC50 [21]: 7.3 µM
COC(=O)C(C)NP(=O)(OCC1(CO)C/C1=C\n1cnc2c(N)ncnc21)Oc1ccccc1 (centres undefined),> 25,–,> 100,> 205,> 30,> 20,> 205,> 205,> 20,> 205,> 100,> 30,> 102,> 100,–,> 100,> 102,> 205,–
Nc1nc(O)c2ncn(/C=C3/CC3(CO)COP(=O)(O)O)c2n1 (centres undefined),62,175,> 100,> 291,50,2.3,9.9,23.3,15,1.1,0.25,> 50,> 146,100,> 291,> 100,> 146,–,CC50 [22]: > 291 µM; CC50 [23]: > 291 µM
Nc1nc(O)c2ncn(/C=C3/CC34COP(=O)(O)OC4)c2n1 (centres undefined),> 100,> 301,20,> 301,16,> 20,> 301,242,0.8,6,20,22,> 150,> 100,> 301,> 100,0.96,–,CC50 [24]: > 100 µM
COC(=O)C(C)NP(=O)(OCC1(CO)C/C1=C/n1cnc2c(N)ncnc21)Oc1ccccc1 (centres undefined),3.8,–,55,> 41,> 40,3,21.1,22.1,12.8,18.4,3,> 40,> 102,32,200,3.5,> 102,–,CC50 [25]: 200 µM; CC50 [26]: 200 µM
Nc1nc2c(ncn2/C=C2/CC2(CO)CO)c(=O)[nH]1 [FILOCICLOVIR],> 50,> 380,> 100,> 380,> 50,–,> 380,> 380,> 10,0.49,0.33,> 50,74,–,> 380,> 100,–,–,CC50 [27]: 200 µM
Nc1nc2c(ncn2COC(CO)CO)c(=O)[nH]1 [GANCICLOVIR],–,> 392,–,–,–,5,–,–,–,1.6,2.1,–,–,–,> 392,–,–,–,CC50 [19]: > 100 µM
